Measurements as given in ChEMBL document CHEMBL1149360, “Synthesis of 2-amino-4-(7-azaindol-3-yl)pyrimidines as cyclin dependent kinase 1 (CDK1) inhibitors” (Bioorg Med Chem Lett, 2006).

Legend:
HeLa = assay: Antiproliferative activity against human HeLa cell line assessed as incorporation [14C]thymidine; format: functional, cell-based
In short: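 HeLa cervical carcinoma cells. Proliferation was read as ¹⁴C-thymidine incorporation into cellular DNA, and the IC₅₀ for inhibition of proliferation was derived from that.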

[1] = biological target: Cyclin-dependent kinase 1/cyclin B (Homo sapiens, UniProt P06493); assay: Inhibition of CDK1/cyclinB by Flashplate assay; format: protein-complex assay
In short: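 CDK1 complexed with cyclin B phosphorylated a biotinylated histone-H1 peptide substrate using ³³P-γ-ATP. The substrate was immobilized in a Flashplate format, and inhibition was read as reduced ³³P incorporation into the substrate.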

Row | SMILES | IC50 (HeLa) [µM] | IC50 [1] [µM]
1 | CN(C)CCn1cc(-c2ccnc(NC3CCCCC3)n2)c2cccnc21 | 8.9 | 
2 | Cn1cc(-c2ccnc(NC3CCCCC3)n2)c2cccnc21 | 52.1 | > 10
3 | FC(F)(F)c1ccccc1Nc1nccc(-c2c[nH]c3ncccc23)n1 | 0.392 | 
4 | COc1ccccc1Nc1nccc(-c2c[nH]c3ncccc23)n1 | 0.35 | 
5 | Cc1ccccc1Nc1nccc(-c2c[nH]c3ncccc23)n1 |  | 0.003
6 | c1cnc2[nH]cc(-c3ccnc(NCC4CCCCC4)n3)c2c1 | 0.368 | 
7 | c1ccc(Nc2nccc(-c3c[nH]c4ncccc34)n2)cc1 | 0.382 | 
8 | Oc1ccccc1Nc1nccc(-c2c[nH]c3ncccc23)n1 | 0.955 | 
9 | CS(=O)(=O)n1cc(-c2ccnc(NC3CCCCC3)n2)c2cccnc21 | 0.393 | 

The remaining molecules from weak to strong by IC50 (HeLa), led by results:

Row | IC50 (HeLa) [µM] | IC50 [1] [µM] | SMILES
10 | 0.292 |  | CCc1ccccc1Nc1nccc(-c2c[nH]c3ncccc23)n1
11 | 0.22 |  | Cc1ccc(Nc2nccc(-c3c[nH]c4ncccc34)n2)cc1
12 | 0.14 | 0.009 | Clc1ccccc1Nc1nccc(-c2c[nH]c3ncccc23)n1
13 | 0.13 | 0.28 | Cc1[nH]c2ncccc2c1-c1ccnc(N[C@H]2CC[C@H](N)CC2)n1
14 | 0.095 | 0.013 | Brc1ccccc1Nc1nccc(-c2c[nH]c3ncccc23)n1
15 | 0.092 |  | Fc1ccccc1Nc1nccc(-c2c[nH]c3ncccc23)n1
16 | 0.031 |  | c1cnc2[nH]cc(-c3ccnc(NC4CCCCC4)n3)c2c1
17 | 0.023 |  | CC(=O)n1cc(-c2ccnc(NC3CCCCC3)n2)c2cccnc21
18 | 0.011 | 0.0006 | Cc1cc(CCO)ccc1Nc1nccc(-c2c[nH]c3ncccc23)n1
19 | 0.003 | 0.001 | Cc1cc(CCN2CCCCC2)ccc1Nc1nccc(-c2c[nH]c3ncccc23)n1
20 | 0.003 | 0.0006 | Cc1cc(CCN2CCCC2)ccc1Nc1nccc(-c2c[nH]c3ncccc23)n1
21 | 0.003 | 0.0019 | Cc1cc(CCN2CCOCC2)ccc1Nc1nccc(-c2c[nH]c3ncccc23)n1
22 | 0.001 | 0.002 | N[C@H]1CC[C@H](Nc2nccc(-c3c[nH]c4ncccc34)n2)CC1
